Data set [1] deals with Musca domestica. Description: Toxicity against SCR-susceptible Musca domestica (house fly) assessed as immobility compound administered by intrathoracic injection 2 hr after piperonyl butoxide treatment measured 4 hr post compound treatment. It is filed as functional. An outline of the steps:
(§1)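 Houseflies first received 7.5 μg piperonyl butoxide in 0.5 μL acetone topically on the abdomen. After 2 h they were given the test compound by intrathoracic injection in 1 μL of 50% aqueous ethanol. Flies immobilised at 4 h were scored, and KD50 came from log dose–probit plots. Two independent experiments were run, each with 10 flies per dose and 1.5–2-fold dose spacing.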

A short description of data set [2]: Toxicity in ip dosed Mus musculus Swiss-Webster (mouse) assessed as mortality measured after 24 hr. Format: organism-based. The following applies: in vivo.
In data set [3] the target is T1, Ryanodine receptor 1 (Oryctolagus cuniculus, UniProt P11716).
T1 sequence (P11716 whole entry): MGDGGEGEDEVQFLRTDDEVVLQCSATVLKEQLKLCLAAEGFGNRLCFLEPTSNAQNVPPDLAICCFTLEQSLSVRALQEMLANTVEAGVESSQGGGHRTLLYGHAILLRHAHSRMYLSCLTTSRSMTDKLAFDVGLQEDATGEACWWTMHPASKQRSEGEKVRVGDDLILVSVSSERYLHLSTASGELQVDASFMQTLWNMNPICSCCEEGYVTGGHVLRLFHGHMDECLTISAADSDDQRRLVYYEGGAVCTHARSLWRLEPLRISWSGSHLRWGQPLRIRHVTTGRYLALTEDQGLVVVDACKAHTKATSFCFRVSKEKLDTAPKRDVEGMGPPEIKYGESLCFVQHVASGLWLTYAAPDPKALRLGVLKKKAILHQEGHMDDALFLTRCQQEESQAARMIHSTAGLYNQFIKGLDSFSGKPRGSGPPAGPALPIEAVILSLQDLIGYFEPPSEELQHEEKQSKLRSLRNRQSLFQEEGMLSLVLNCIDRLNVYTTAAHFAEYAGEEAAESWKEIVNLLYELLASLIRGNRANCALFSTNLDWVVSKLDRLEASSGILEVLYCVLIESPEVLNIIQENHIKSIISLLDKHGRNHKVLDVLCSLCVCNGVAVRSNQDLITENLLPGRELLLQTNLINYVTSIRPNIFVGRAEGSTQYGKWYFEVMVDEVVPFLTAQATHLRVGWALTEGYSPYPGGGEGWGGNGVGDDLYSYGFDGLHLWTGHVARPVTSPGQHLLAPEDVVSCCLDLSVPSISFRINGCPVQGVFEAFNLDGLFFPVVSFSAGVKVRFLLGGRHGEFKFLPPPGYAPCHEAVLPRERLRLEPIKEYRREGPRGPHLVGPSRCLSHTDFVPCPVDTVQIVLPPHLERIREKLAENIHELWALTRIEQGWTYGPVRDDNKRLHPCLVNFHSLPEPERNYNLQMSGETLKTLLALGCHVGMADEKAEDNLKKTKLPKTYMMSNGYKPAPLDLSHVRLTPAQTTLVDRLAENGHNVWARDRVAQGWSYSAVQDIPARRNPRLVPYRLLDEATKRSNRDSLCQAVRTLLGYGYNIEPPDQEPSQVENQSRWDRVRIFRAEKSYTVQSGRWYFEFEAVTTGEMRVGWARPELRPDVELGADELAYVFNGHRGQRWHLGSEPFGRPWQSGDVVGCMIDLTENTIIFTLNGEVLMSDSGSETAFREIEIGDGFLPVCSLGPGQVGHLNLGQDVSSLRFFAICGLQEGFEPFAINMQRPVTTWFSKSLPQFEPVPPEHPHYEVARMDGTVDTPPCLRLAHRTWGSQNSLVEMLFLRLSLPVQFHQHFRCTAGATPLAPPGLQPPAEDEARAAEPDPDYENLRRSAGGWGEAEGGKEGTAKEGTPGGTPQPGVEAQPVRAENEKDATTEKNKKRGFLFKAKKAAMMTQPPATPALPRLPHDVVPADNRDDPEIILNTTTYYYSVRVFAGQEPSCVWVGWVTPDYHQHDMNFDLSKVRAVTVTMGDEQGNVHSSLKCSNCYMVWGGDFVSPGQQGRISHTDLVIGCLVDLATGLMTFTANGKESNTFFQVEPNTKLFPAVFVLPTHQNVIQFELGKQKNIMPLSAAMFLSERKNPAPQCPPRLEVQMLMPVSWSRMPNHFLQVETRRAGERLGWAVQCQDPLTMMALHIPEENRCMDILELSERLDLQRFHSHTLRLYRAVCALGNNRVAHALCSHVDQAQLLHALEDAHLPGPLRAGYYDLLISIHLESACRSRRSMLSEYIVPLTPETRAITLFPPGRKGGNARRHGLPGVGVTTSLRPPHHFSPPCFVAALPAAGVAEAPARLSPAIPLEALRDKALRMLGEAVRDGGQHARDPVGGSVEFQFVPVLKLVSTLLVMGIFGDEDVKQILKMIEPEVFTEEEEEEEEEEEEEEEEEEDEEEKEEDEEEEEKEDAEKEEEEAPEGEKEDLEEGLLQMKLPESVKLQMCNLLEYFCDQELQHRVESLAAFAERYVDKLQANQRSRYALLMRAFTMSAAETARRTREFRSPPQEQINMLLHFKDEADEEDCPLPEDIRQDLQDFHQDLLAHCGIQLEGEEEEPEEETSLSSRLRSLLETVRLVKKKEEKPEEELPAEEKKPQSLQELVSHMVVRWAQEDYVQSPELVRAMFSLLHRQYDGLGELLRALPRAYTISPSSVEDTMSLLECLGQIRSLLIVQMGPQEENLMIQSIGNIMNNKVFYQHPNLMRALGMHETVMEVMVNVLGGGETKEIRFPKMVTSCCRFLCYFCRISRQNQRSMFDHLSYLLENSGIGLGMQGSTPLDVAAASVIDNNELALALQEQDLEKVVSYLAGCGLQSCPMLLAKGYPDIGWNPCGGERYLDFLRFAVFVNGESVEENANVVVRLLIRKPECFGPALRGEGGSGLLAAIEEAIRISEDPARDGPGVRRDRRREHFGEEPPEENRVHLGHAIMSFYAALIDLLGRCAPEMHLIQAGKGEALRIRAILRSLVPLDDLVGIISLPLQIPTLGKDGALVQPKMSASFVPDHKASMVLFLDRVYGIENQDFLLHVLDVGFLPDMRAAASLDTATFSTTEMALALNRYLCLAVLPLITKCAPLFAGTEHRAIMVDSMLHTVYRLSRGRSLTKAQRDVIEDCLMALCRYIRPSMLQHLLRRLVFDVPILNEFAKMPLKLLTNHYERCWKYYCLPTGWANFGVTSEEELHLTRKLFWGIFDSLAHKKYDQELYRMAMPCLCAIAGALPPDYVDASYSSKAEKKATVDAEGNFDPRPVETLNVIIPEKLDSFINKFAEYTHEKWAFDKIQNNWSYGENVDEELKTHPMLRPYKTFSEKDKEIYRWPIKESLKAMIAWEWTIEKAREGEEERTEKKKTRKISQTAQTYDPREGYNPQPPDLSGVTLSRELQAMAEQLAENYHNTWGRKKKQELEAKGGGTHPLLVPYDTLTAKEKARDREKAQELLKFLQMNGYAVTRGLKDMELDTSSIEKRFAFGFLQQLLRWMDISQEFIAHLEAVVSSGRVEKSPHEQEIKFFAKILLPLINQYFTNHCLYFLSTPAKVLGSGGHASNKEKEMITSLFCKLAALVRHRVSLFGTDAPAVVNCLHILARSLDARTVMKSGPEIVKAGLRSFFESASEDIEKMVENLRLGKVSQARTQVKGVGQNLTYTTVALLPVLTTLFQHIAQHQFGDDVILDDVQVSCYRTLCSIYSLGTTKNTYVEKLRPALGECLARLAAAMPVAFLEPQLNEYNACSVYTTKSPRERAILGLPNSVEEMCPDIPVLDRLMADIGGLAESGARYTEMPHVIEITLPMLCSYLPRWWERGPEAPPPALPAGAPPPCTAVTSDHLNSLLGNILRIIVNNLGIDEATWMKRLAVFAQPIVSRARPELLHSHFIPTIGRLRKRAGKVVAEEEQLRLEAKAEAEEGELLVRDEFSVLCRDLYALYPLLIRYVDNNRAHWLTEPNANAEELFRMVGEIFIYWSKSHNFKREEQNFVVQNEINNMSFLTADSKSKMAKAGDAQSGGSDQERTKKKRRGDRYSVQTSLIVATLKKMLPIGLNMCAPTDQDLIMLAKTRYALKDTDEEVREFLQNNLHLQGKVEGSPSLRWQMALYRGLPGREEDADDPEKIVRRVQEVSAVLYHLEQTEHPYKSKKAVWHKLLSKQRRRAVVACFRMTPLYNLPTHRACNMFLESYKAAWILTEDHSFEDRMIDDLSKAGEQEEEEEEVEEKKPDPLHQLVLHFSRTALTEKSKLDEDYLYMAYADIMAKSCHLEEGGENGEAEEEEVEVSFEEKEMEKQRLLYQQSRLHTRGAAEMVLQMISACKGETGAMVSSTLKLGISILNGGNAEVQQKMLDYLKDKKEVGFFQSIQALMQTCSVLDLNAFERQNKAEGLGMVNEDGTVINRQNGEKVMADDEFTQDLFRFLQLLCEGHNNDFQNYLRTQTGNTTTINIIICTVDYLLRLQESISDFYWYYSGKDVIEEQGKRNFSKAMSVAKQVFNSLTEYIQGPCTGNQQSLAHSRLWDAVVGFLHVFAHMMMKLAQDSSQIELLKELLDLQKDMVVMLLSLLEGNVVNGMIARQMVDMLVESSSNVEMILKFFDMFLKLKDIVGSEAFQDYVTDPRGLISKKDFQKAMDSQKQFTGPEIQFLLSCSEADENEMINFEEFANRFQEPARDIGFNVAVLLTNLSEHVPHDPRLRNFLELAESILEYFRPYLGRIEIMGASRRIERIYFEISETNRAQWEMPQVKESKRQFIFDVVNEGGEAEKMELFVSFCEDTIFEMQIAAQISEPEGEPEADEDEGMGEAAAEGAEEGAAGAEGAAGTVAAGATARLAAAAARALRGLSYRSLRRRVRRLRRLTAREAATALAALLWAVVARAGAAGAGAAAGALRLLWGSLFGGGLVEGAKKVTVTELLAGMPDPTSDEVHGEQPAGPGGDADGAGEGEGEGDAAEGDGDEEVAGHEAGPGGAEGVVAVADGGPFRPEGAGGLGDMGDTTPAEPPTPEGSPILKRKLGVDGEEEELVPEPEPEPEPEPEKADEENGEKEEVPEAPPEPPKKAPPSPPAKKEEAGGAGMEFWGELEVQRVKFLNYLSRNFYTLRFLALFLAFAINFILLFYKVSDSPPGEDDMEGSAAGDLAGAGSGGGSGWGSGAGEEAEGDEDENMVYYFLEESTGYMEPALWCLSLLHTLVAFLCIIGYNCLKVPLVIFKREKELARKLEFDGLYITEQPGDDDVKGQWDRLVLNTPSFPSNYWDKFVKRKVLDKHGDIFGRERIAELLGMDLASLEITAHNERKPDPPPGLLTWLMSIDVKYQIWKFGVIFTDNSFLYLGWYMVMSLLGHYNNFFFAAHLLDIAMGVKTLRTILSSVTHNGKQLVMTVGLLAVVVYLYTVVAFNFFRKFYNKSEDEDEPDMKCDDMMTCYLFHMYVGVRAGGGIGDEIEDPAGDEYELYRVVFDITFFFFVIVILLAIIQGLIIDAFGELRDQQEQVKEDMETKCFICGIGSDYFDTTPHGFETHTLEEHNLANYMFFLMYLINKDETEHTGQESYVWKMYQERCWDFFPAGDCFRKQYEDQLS
Data set [4] relates to Musca domestica. Description: Drug metabolism in SCR-susceptible Musca domestica (house fly) assessed as unidentified metabolite intermediate Rf in exctreta at 160 ug/g after 4 hr by TLC method. Format: ADME, organism-based. The following applies: in vivo.
Data set [5] has as its system Musca domestica. Description: Drug metabolism in SCR-susceptible Musca domestica (house fly) assessed as unidentified metabolite intermediate Rf in exctreta at 160 ug/g after 1 hr by TLC method. It is filed as ADME, organism-based. The following applies: in vivo. An outline of the steps:
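Excreta were extracted with MeOH, then run on TLC on 0.20-mm silica gel in 15% MeOH/CHCl3. Metabolites were detected by liquid scintillation counting.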

Data set [6] concerns Musca domestica. Description: Toxicity against SCR-susceptible Musca domestica (house fly) assessed as immobility compound administered by intrathoracic injection measured 4 hr post compound treatment. Format: functional. The method, boiled down:
(§2)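 Houseflies without piperonyl butoxide pretreatment received ryanoid by intrathoracic injection in 50% aqueous ethanol. Knockdown (immobility) was scored 4 h after treatment, and KD50 came from log dose–probit plots. Two independent experiments were run, each with 10 flies per dose and 1.5–2-fold dose spacing.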

In data set [7] the test system is Musca domestica. Description: Ratio of compound KD50 to ryanodine KD50 for SCR-susceptible Musca domestica (house fly) assessed as immobility compound administered by intrathoracic injection 2 hr after piperonyl butoxide treatment measured 4 hr post compound treatment. It is filed as functional. The method, boiled down: as §1
The subject of another data set is Mus musculus. Description: Ratio of compound LC50 to ryanodine LC50 for ip dosed Mus musculus Swiss-Webster (mouse) assessed as mortality measured after 24 hr. The following applies: in vivo. Format: ADME, organism-based.
Data set [8] deals with Musca domestica. Description: Ratio of compound KD50 to ryanodine KD50 for SCR-susceptible Musca domestica (house fly) assessed as immobility compound administered by intrathoracic injection measured 4 hr post compound treatment. It is filed as ADME, organism-based. The following applies: in vivo, other. An outline of the steps:
as §2

Data set [9] addresses T1, Ryanodine receptor 1. Description: Ratio of compound IC50 to ryanodine IC50 for Ca2+-ryanodine receptor in Oryctolagus cuniculus (rabbit) skeletal muscle sarcoplasmic reticulum after 80 min by competitive inhibition assay. It is filed as ADME. An outline of the steps:
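Rabbit fast skeletal muscle heavy SR (terminal cisternae) receptor, solubilised with 1 M NaCl, 1 mg CHAPS/mg protein and 40 mM Tris/maleate pH 7.1. […] Incubation was 80 min at 37°C, then GF/C filtration. IC50 came from Hill regression.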

SMILES strings stand for the structures. Bounds are passed on as bounds.

The LD50 is the dose at which mortality reaches 50%. As usually defined, the IC50 is the point on the concentration scale where inhibition reaches its midpoint. A high value points to weaker potency. For the compound `CO[C@@]12C[C@@]3(C)[C@@]4(O)CC[C@H](C)[C@@H](O)[C@]4(O1)[C@]1(O)[C@@]3(O)[C@H](OC(=O)c3cccn3C)[C@](O)(C(C)C)[C@]21C`, the KD50 with Musca domestica [1] is over 20 µg/g. For the same compound, in [2], the LD50 at 24 h came to 17 mg/kg. For the same compound, the IC50 against Ryanodine receptor 1 [3] worked out at 280 nM.

On to `CO[C@@]12C[C@@]3(C)[C@@]4(OC)CC[C@H](C)[C@@H](O)[C@]4(O1)[C@]1(O)[C@@]3(O)[C@H](OC(=O)c3cccn3C)[C@](O)(C(C)C)[C@]21C`, for which the KD50 in the data set with Musca domestica [1] came out at 12 µg/g. At Ryanodine receptor 1 [3], this compound displayed an IC50 of 1300 nM.

For the compound `CO[C@@]12C[C@@]3(C)[C@@]4(O)CC[C@H](C)[C@@H](O)[C@]4(O1)[C@]1(O)[C@@]3(OC)[C@H](OC(=O)c3cccn3C)[C@](O)(C(C)C)[C@]21C`, in the data set with Musca domestica [1], the KD50 was over 20 µg/g. Also, in [2], the 50% lethal dose (LD50) at 24 h was over 20 mg/kg. Besides, the IC50 on Ryanodine receptor 1 [3] worked out at 4500 nM.

Take `CC1=CC[C@]2(O)[C@]3(C)C[C@]4(O)O[C@@]2(C1=O)[C@]1(O)[C@@]3(O)[C@H](OC(=O)c2ccc[nH]2)[C@](O)(C(C)C)[C@@]14C`: in data set [2], the median lethal dose (LD50) at 24 h is over 5 mg/kg. In addition, the half-maximal inhibitory concentration (IC50) at Ryanodine receptor 1 [3] is 7300 nM.

Take `CO[C@@H]1[C@@H](C)CC[C@]2(O)[C@]3(C)C[C@]4(OC)O[C@]12[C@]1(O)[C@@]3(OC)[C@H](OC(=O)c2cccn2C)[C@](O)(C(C)C)[C@]41C`: the KD50 in the data set on Musca domestica [1] was over 20 µg/g. Also, the LD50 at 24 h in data set [2] was over 20 mg/kg. The IC50 on Ryanodine receptor 1 [3] was over 10000 nM.

As for `CC(C)[C@@]1(O)[C@@H](OC(=O)c2ccc[nH]2)[C@@]2(O)[C@@]3(C)C[C@]4(O)O[C@@]5([C@H](O)[C@](O)(CO)CC[C@]35O)[C@@]2(O)[C@]14C` [9,21-DIHYDROXYRYANODINE], the KD50 with Musca domestica [1] worked out at 10 µg/g. The IC50 against Ryanodine receptor 1 [3] was determined as 4900 nM.

As to `CC(C)[C@@]1(O)[C@@H](OC(=O)c2ccc[nH]2)[C@@]2(O)[C@@]3(C)C[C@]4(O)O[C@@]5([C@H](O)C6(CC[C@]35O)CO6)[C@@]2(O)[C@]14C` (stereo not given in full) [9,21-EPOXYRYANODINE], in the data set on Musca domestica [1], the KD50 amounted to 0.3 µg/g. For the same compound, in data set [2], the LD50 at 24 h came out at 1.5 mg/kg. At Ryanodine receptor 1 [3], this compound gave an IC50 of 140 nM.

As for `CC(=O)O[C@@H]1[C@@H](C)CC[C@]2(O)[C@]3(C)C[C@]4(O)O[C@]12[C@]1(O)[C@@]3(O)[C@H](OC(=O)c2ccc[nH]2)[C@](O)(C(C)C)[C@@]14C` [10-ACETYLRYANODINE], in the data set on Musca domestica [1], the KD50 was determined as 0.5 µg/g. Also, the IC50 against Ryanodine receptor 1 [3] is 140 nM.

`CC(C)[C@@]1(O)[C@@H](OC(=O)c2ccc[nH]2)[C@@]2(O)[C@@]3(C)C[C@]4(O)O[C@@]5(C(=O)[C@@H](C)CC[C@]35O)[C@@]2(O)[C@]14C` [10-KETORYANODINE]: the KD50 with Musca domestica [1] is over 20 µg/g. Further, the LD50 at 24 h in data set [2] stood at 0.55 mg/kg. Half-maximal inhibition against Ryanodine receptor 1 [3] (IC50) required 100 nM.

With `CC(CO)[C@@]1(O)[C@@H](OC(=O)c2ccc[nH]2)[C@@]2(O)[C@@]3(C)C[C@]4(O)O[C@@]5([C@H](O)[C@@H](C)CC[C@]35O)[C@@]2(O)[C@]14C` (stereo not given in full) [18-HYDROXYRYANODINE], the LD50 at 24 h in data set [2] amounted to 0.9 mg/kg. On Ryanodine receptor 1 [3], the half-maximal inhibitory concentration (IC50) stood at 88 nM.

Take `CC(C)[C@@]1(O)[C@@H](OC(=O)c2[nH]c(Br)c(Br)c2Br)[C@@]2(O)[C@@]3(C)C[C@]4(O)O[C@@]5([C@H](O)[C@@H](C)CC[C@]35O)[C@@]2(O)[C@]14C` [24,25,26-TRIBROMORYANODINE]: the 50% lethal dose (LD50) at 24 h in data set [2] is over 20 mg/kg. In addition, the IC50 on Ryanodine receptor 1 [3] was over 10000 nM.

Take `CC1=C(C(C)C)[C@@H](OC(=O)c2ccc[nH]2)[C@@]2(O)[C@@]3(C)CC(=O)O[C@@]4([C@H](O)[C@@H](C)CC[C@]34O)[C@@]12O` [ANHYDRORYANODINE]: the LD50 at 24 h in [2] is over 20 mg/kg. Further, the half-inhibitory concentration (IC50) on Ryanodine receptor 1 [3] is over 10000 nM.

`C=C1CC[C@]2(O)[C@]3(C)C[C@]4(O)O[C@@]2([C@@H]1O)[C@]1(O)[C@@]3(O)[C@H](OC(=O)c2ccc[nH]2)[C@](O)(C(C)C)[C@@]14C` [DEHYDRORYANODINE]: in the data set on Musca domestica [1], the KD50 was 0.03 µg/g. Besides, in data set [2], the 50% lethal dose (LD50) at 24 h came to 0.1 mg/kg. The same compound had a concentration for half-maximal inhibition (IC50) at Ryanodine receptor 1 [3] of 13 nM.

Take `C=C1CC[C@]2(O)[C@]3(C)C[C@]4(O)O[C@@]2([C@@H]1O)[C@]1(O)[C@@]3(O)[C@H](O)[C@](O)(C(C)C)[C@@]14C` [DIDEHYDRORYANODOL]: the KD50 in the data set with Musca domestica [1] is 0.36 µg/g. Besides, in [2], the LD50 at 24 h is over 20 mg/kg. At Ryanodine receptor 1 [3], the concentration for half-maximal inhibition (IC50) is 10000 nM.

`CC(C)[C@@]1(O)[C@@H](OC(=O)c2ccc[nH]2)[C@@]2(O)[C@@]3(C)C[C@]4(O)O[C@@]5([C@H](O)[C@H](C)CC[C@]35O)[C@@]2(O)[C@]14C` [EPIRYANODINE]: in data set [2], the LD50 at 24 h is 0.47 mg/kg.

In the case of `CC(C)[C@@]1(O)[C@@H](OC(=O)c2cccn2Cc2ccccc2)[C@@]2(O)[C@@]3(C)C[C@]4(O)O[C@@]5([C@H](O)[C@@H](C)CC[C@]35O)[C@@]2(O)[C@]14C` [N-BENZYLRYANODINE], the LD50 at 24 h in [2] was 6.3 mg/kg. This compound gave a 50% inhibitory concentration (IC50) at Ryanodine receptor 1 [3] of 310 nM.

In turn, `CCCCn1cccc1C(=O)O[C@H]1[C@@]2(O)[C@@]3(C)C[C@]4(O)O[C@@]5([C@H](O)[C@@H](C)CC[C@]35O)[C@@]2(O)[C@]4(C)[C@@]1(O)C(C)C` [N-BUTYLRYANODINE] yielded an IC50 against Ryanodine receptor 1 [3] of 860 nM.

With `CC(C)[C@@]1(O)[C@@H](OC(=O)c2cc[nH]c2)[C@@]2(O)[C@]3(C)C[C@@]4(O)O[C@@]5([C@H](O)[C@@H](C)CC[C@]35O)[C@@]2(O)[C@@]41C` [RYANODINE], the Drug metabolism result with Musca domestica [4] and with Musca domestica [5] was “Active” each time.

Regarding `CC(C)[C@@]1(O)[C@@H](OC(=O)c2ccc[nH]2)[C@@]2(O)[C@@]3(C)C[C@]4(O)O[C@@]5([C@H](O)[C@@H](C)CC[C@]35O)[C@@]2(O)[C@@]14C` [RYANODINE], the LD50 at 24 h in [2] was 0.1 mg/kg.

For `CC(C)[C@@]1(O)[C@@H](O)[C@@]2(O)[C@@]3(C)C[C@]4(O)O[C@@]5([C@H](O)[C@@H](C)CC[C@]35O)[C@@]2(O)[C@]14C` [RYANODOL], the KD50 amounted to 0.34 µg/g in the data set with Musca domestica [1] and 1.1 µg/g with Musca domestica [6]. Further, in data set [2], the 50% lethal dose (LD50) at 24 h was over 20 mg/kg. In addition, the IC50 against Ryanodine receptor 1 [3] was 35000 nM. The results for the Ratio with Musca domestica [7], with Mus musculus and with Musca domestica [8] were 3.6, over 200 and 0.8, respectively. The “Ratio IC50” value on Ryanodine receptor 1 [9] turned out to be 3500.

Values taken from ChEMBL document CHEMBL3045240 (J Med Chem, 1987).
